# Experimental data: ChEMBL document CHEMBL1139875, “Discovery of 4-aminobutyric acid derivatives possessing anticonvulsant and antinociceptive activities: a hybrid pharmacophore approach” (2007)
# The source made the active and inactive calls. The calls are words filed in the database; no cut-off is given here.
# Key:
# Mus musculus [1] = test: Anticonvulsant activity in Swiss Albino mouse at 300 mg/kg, ip after 0.5 hr by scSTY test; type: functional, organism-based; design: dose 300 mg/kg
# Outline: (§1)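 Mice (Swiss, 20-25 g) given i.p. doses of 30, 100 and 300 mg/kg under ADD program protocols, three per group, examined at 0.5 and 4 h in MES, scPTZ, scSTY or scPIC seizure tests. Value is the minimum dose protecting half or more of the mice.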
# Mus musculus [2] = test: Anticonvulsant activity in Swiss Albino mouse at 300 mg/kg, ip after 0.5 hr by scPTZ test; type: functional, organism-based; design: dose 300 mg/kg; outline: as §1
# Rattus norvegicus [3] = test: Antihyperalgesic effects in Sprague-Dawley rat CCI model assessed as duration of paw withdrawal at 100 mg/kg, ip after 1 hr; type: functional; settings: route intraperitoneal
# Rattus norvegicus [4] = test: Antihyperalgesic effects in Sprague-Dawley rat CCI model assessed as duration of paw withdrawal at 100 mg/kg, ip after 2.5 hrs; type: functional; settings: route intraperitoneal
# Mus musculus [5] = test: Anticonvulsant activity in Swiss Albino mouse at 300 mg/kg, ip after 4 hrs by scSTY test; type: functional, organism-based; design: dose 300 mg/kg; outline: as §1
# Rattus norvegicus [6] = test: Antihyperalgesic effects in Sprague-Dawley rat SNL model assessed as duration of paw withdrawal at 100 mg/kg, ip after 1 hr, ip; type: functional; settings: route intraperitoneal
# Outline: (§2)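 L5 SNL rats (n = 4), dosed 100 mg/kg i.p. (vehicle 30% v/v PEG 400 in water). Pin-prick to midplantar ipsilateral left hindpaw; withdrawal duration, mean of three responses; ≥2 s defined abnormal. Mean ± SEM; one-way ANOVA with Bonferroni versus predrug.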
# Rattus norvegicus [7] = test: Antihyperalgesic effects in Sprague-Dawley rat CCI model assessed as duration of paw withdrawal at 100 mg/kg, ip after 2 hrs; type: functional; settings: route intraperitoneal
# Rattus norvegicus [8] = test: Antihyperalgesic effects in Sprague-Dawley rat SNL model assessed as duration of paw withdrawal at 100 mg/kg, ip after 1.5 hrs, ip; type: functional; settings: route intraperitoneal; outline: as §2
# Mus musculus [9] = test: Neurotoxicity in Swiss Albino mouse at 300 mg/kg, ip after 0.5 hr by rotarod test; type: functional, organism-based; design: dose 300 mg/kg
# Outline: (§3)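 Swiss mice (20-25 g) are trained on an accelerating rotorod (10 rpm, 3.2 cm rod), then injected i.p. at 30, 100 or 300 mg/kg, with three per group. Neurotoxicity means failure to keep equilibrium for at least 1 min in each of three trials, checked at 0.5 and 4 h. The value reported is the minimum dose affecting half or more of the mice.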
# Rattus norvegicus [10] = test: Anti-cold allodynia effect in Sprague-Dawley rat SNL model assessed as duration of paw withdrawal 100 mg/kg, ip after 2 hrs; type: functional; settings: route intraperitoneal
# Outline: (§4)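 Left L5 spinal nerve ligation under pentobarbital (65 mg/kg i.p.). Allodynic rats dosed i.p. 100 mg/kg, vehicle 30% v/v PEG 400 in water. Acetone (100-200 µL) misted onto midplantar affected paw after 10 min acclimatization; paw withdrawal duration, mean of three samples at least 3 min apart; n = 4 rats.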
# Rattus norvegicus [11] = test: Effect on spontaneous pain in Sprague-Dawley rat CCI model assessed as duration of paw withdrawal at 100 mg/kg, ip after 1.5 hrs; type: functional; settings: route intraperitoneal
# Outline: (§5)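 Unilateral CCI of sciatic nerve (Bennett and Xie) in Sprague-Dawley rats under i.p. pentobarbital sodium (65 mg/kg). Spontaneous pain is scored over 5 min after 10 min acclimatization, as cumulative time the ipsilateral paw is held off the floor. Paw lifts from locomotion or repositioning are excluded. Drug is given at 100 mg/kg i.p. with 30% v/v PEG 400 vehicle. Mean ± SEM, n = 4, compared with predrug by ANOVA/Bonferroni.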
# Rattus norvegicus [12] = test: Anti-cold allodynia effect in Sprague-Dawley rat SNL model assessed as duration of paw withdrawal 100 mg/kg, ip after 1.5 hrs; type: functional; settings: route intraperitoneal; outline: as §4
# Mus musculus [13] = test: Analgesic activity in Swiss Albino mouse assessed as number of acetic acid-induced writhing per 30 min after 100 mg/kg, ip; type: functional; settings: route intraperitoneal
# Outline: (§6)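 Mice in groups of six dosed i.p. at 100 mg/kg, controls receiving 30% v/v PEG 400 in water. Writhing induced by i.p. 0.1 mL of 3% v/v acetic acid 1 h after drug. Writhes (abdominal stretch with at least one hind limb extended) counted over 30 min; % inhibition calculated. Mean ± SEM, Student's t test.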
# Mus musculus [14] = test: Analgesic activity in Swiss Albino mouse assessed as inhibition of acetic acid-induced writhing responses at 100 mg/kg, ip; type: functional; settings: route intraperitoneal; outline: as §6
# Rattus norvegicus [15] = test: Antihyperalgesic effects in Sprague-Dawley rat CCI model assessed as duration of paw withdrawal at 100 mg/kg, ip after 0.5 hr; type: functional; settings: route intraperitoneal
# Rattus norvegicus [16] = test: Anti-cold allodynia effect in Sprague-Dawley rat SNL model assessed as duration of paw withdrawal 100 mg/kg, ip after 1 hrs; type: functional; settings: route intraperitoneal; outline: as §4
# Rattus norvegicus [17] = test: Effect on spontaneous pain in Sprague-Dawley rat CCI model assessed as duration of paw withdrawal at 100 mg/kg, ip after 1 hr; type: functional; settings: route intraperitoneal
# Outline: (§7)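 CCI rats (n = 4) dosed 100 mg/kg i.p. (vehicle 30% v/v PEG 400 in water). After 10 min acclimatization in a cage 5 cm above ground, cumulative time the ipsilateral paw was held off the floor over 5 min recorded, excluding locomotion lifts. Mean ± SEM; ANOVA/Bonferroni versus predrug.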
# Rattus norvegicus [18] = test: Antihyperalgesic effects in Sprague-Dawley rat SNL model assessed as duration of paw withdrawal at 100 mg/kg, ip after 0.5 hr, ip; type: functional; settings: route intraperitoneal; outline: as §2
# Mus musculus [19] = test: Anticonvulsant activity in Swiss Albino mouse at 300 mg/kg, ip after 0.5 hr by MES test; type: functional, organism-based; design: dose 300 mg/kg; outline: as §1
# Rattus norvegicus [20] = test: Antihyperalgesic effects in Sprague-Dawley rat SNL model assessed as duration of paw withdrawal at 100 mg/kg, ip after 2.5 hrs, ip; type: functional; settings: route intraperitoneal; outline: as §2
# Rattus norvegicus [21] = test: Anti-cold allodynia effect in Sprague-Dawley rat SNL model assessed as duration of paw withdrawal 100 mg/kg, ip after 0.5 hr; type: functional; settings: route intraperitoneal; outline: as §4
# Mus musculus [22] = test: Neurotoxicity in Swiss Albino mouse at 300 mg/kg, ip after 4 hrs by rotarod test; type: functional, organism-based; design: dose 300 mg/kg; outline: as §3
# Rattus norvegicus [23] = test: Effect on spontaneous pain in Sprague-Dawley rat CCI model assessed as duration of paw withdrawal at 100 mg/kg, ip after 2 hrs; type: functional; settings: route intraperitoneal; outline: as §5
# Rattus norvegicus [24] = test: Antihyperalgesic effects in Sprague-Dawley rat SNL model assessed as duration of paw withdrawal at 100 mg/kg, ip after 2 hrs, ip; type: functional; settings: route intraperitoneal; outline: as §2
# Rattus norvegicus [25] = test: Effect on spontaneous pain in Sprague-Dawley rat CCI model assessed as duration of paw withdrawal at 100 mg/kg, ip after 2.5 hrs; type: functional; settings: route intraperitoneal; outline: as §5
# Mus musculus [26] = test: Anticonvulsant activity in Swiss Albino mouse at 300 mg/kg, ip after 4 hrs by scPIC test; type: functional, organism-based; design: dose 300 mg/kg; outline: as §1
# Rattus norvegicus [27] = test: Effect on spontaneous pain in Sprague-Dawley rat CCI model assessed as duration of paw withdrawal at 100 mg/kg, ip after 0.5 hr; type: functional; settings: route intraperitoneal; outline: as §7
# Rattus norvegicus [28] = test: Antihyperalgesic effects in Sprague-Dawley rat CCI model assessed as duration of paw withdrawal at 100 mg/kg, ip after 1.5 hrs; type: functional; settings: route intraperitoneal
# Rattus norvegicus [29] = test: Anti-cold allodynia effect in Sprague-Dawley rat SNL model assessed as duration of paw withdrawal 100 mg/kg, ip after 2.5 hrs; type: functional; settings: route intraperitoneal; outline: as §4
# Mus musculus [30] = test: Anticonvulsant activity in Swiss Albino mouse at 300 mg/kg, ip after 4 hrs by MES test; type: functional, organism-based; design: dose 300 mg/kg; outline: as §1
# Mus musculus [31] = test: Anticonvulsant activity in Swiss Albino mouse at 300 mg/kg, ip after 0.5 hr by scPIC test; type: functional, organism-based; design: dose 300 mg/kg; outline: as §1
structure (smiles),measurement,setting,value
C/C(=N\NC(=O)NCCCC(=O)O)c1cccc(N)c1,Activity,Mus musculus [1],inactive
same,Activity,Mus musculus [2],inactive
same,Activity,Rattus norvegicus [3],9.6 s
same,Activity,Rattus norvegicus [4],4.8 s
same,Activity,Mus musculus [5],inactive
same,Activity,Rattus norvegicus [6],6.5 s
same,Activity,Rattus norvegicus [7],6.6 s
same,Activity,Rattus norvegicus [8],7.3 s
same,Activity,Mus musculus [9],Active
same,Activity,Rattus norvegicus [10],13.5 s
same,Activity,Rattus norvegicus [11],0.9 s
same,Activity,Rattus norvegicus [12],17.5 s
same,Activity,Mus musculus [13],19.7
same,inhibition in vivo at 100 mg/kg,Mus musculus [14],89%
same,Activity,Rattus norvegicus [15],9.3 s
same,Activity,Rattus norvegicus [16],11.2 s
same,Activity,Rattus norvegicus [17],1.2 s
same,Activity,Rattus norvegicus [18],2.4 s
same,Activity,Mus musculus [19],Active
same,Activity,Rattus norvegicus [20],17.3 s
same,Activity,Rattus norvegicus [21],4.8 s
same,Activity,Mus musculus [22],Active
same,Activity,Rattus norvegicus [23],1.4 s
same,Activity,Rattus norvegicus [24],19.5 s
same,Activity,Rattus norvegicus [25],2.8 s
same,Activity,Mus musculus [26],inactive
same,Activity,Rattus norvegicus [27],1.7 s
same,Activity,Rattus norvegicus [28],9.9 s
same,Activity,Rattus norvegicus [29],15.2 s
same,Activity,Mus musculus [30],Active
same,Activity,Mus musculus [31],inactive
